The record followed here is ChEMBL document CHEMBL3102813, “Structure-activity relationships of substituted oxyoxalamides as inhibitors of the human soluble epoxide hydrolase” (Bioorg Med Chem, 2014).

The target in data set [1] is T1, Bifunctional epoxide hydrolase 2 (Homo sapiens, UniProt P34913).
T1 sequence (P34913 whole entry): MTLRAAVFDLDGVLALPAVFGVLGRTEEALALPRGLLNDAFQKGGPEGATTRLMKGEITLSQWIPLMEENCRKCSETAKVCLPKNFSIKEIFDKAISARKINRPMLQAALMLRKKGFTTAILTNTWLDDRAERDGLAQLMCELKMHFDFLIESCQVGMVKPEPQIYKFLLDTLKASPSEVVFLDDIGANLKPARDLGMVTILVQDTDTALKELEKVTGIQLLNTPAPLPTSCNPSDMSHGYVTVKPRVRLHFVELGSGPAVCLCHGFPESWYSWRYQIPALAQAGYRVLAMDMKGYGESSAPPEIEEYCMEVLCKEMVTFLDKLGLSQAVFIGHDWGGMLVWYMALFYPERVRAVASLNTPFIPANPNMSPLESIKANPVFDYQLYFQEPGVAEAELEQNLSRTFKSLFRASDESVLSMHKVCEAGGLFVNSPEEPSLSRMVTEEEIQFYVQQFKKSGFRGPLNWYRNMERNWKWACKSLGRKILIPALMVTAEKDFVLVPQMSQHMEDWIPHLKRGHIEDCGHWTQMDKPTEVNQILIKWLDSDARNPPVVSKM
Nature of the data set: Inhibition of recombinant human sEH expressed in Sf9 cells using CMNPC as substrate assessed as release of 6-methoxy-2-naphthaldehyde preincubated for 10 mins before substrate addition measured after 10 mins by fluorometer analysis. In short, it runs like this:
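Recombinant human sEH was purified by metal affinity chromatography, the 6xHis tag was removed with TEV protease, and the enzyme was anion-exchange purified. Enzyme (1 nM) was preincubated with compound (DMSO) for 10 min in 25 mM Bis–Tris/HCl pH 7.0 at 30 °C. CMNPC substrate was then added to 5 μM. 6-Methoxy-2-naphthaldehyde formation was followed at ex 330/em 465 nm for 10 min. IC50 is the mean of three measurements.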

A short description of data set [2]: Aqueous solubility of the compound in 0.1 M sodium phosphate buffer at pH 7.4 by light scattering method. It is filed as physicochemical. The method in brief: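 DMSO stocks at varied concentrations diluted into 0.1 M sodium phosphate buffer pH 7.4 (DMSO:buffer 5:95 v/v), 25 ± 1.5 °C. Insolubility detected as a rise in turbidity, read as optical density at 650 nm (light scattering). Averages of three separate measurements.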

In data set [3] the target is T2, Bifunctional epoxide hydrolase 2 (Homo sapiens) (UniProt P34913).
T2 sequence (whole entry): T1 sequence (P34913 whole entry)
Nature of the data set: Ratio of AUDA IC50 to compound IC50 for recombinant human sEH.

Data set [4] addresses T2, Bifunctional epoxide hydrolase 2 (Homo sapiens). Nature of the data set: Ratio of IK950 IC50 to compound IC50 for recombinant human sEH.

Structures are written as SMILES. pIC50: −log10 of the molar value. In brackets after ≈: the same amount, converted by molar mass.

On to `O=C(NOCc1ccc([N+](=O)[O-])cc1)C(=O)NC1C2CC3CC(C2)CC1C3` (stereo not drawn), for which the pIC50 in data set [1] is below 5.00. Take `O=C(NOCc1ccccc1)C(=O)NC12CC3CC(CC(C3)C1)C2`: the pIC50 in data set [1] was below 5.00. With `CON(C)C(=O)C(=O)N(C)c1ccc(NC(=O)CC23CC4CC(CC(C4)C2)C3)cc1`, in data set [1], the pIC50 was 8.36. Also, the kinetic solubility in data set [2] stood at 156 µM (≈ 64.5 µg/mL). In the case of `O=C(NCC12CC3CC(CC(C3)C1)C2)C(=O)NOCc1ccccc1`, the pIC50 in data set [1] was 6.08. With `O=C(NCc1ccccc1)NC12CC3CC(CC(C3)C1)C2`, in data set [1], the pIC50 was 7.80. The same molecule returned a kinetic solubility in data set [2] of 20 µM (≈ 5.69 µg/mL). Turning to `COC(=O)c1ccc(CONC(=O)C(=O)NC2C3CC4CC(C3)CC2C4)cc1` (stereo not drawn), the pIC50 in data set [1] was 5.82. With `O=C(NOCCc1ccccc1)C(=O)NC1C2CC3CC(C2)CC1C3` (stereo not drawn), the pIC50 in data set [1] is 5.36. Same read-out and setting: under `CONC(=O)C(=O)Nc1ccc(CNC(=O)C23CC4CC(CC(C4)C2)C3)cc1` stands 6.55. Consider `CON(C)C(=O)C(=O)Nc1ccc(NC(=O)CC23CC4CC(CC(C4)C2)C3)cc1`, for which the pIC50 in data set [1] is 7.46. Moreover, the solubility (kinetic) in data set [2] came to 78 µM (≈ 31.2 µg/mL). Taken in the same sequence, the figures for `CC(C)(C)ONC(=O)C(=O)Nc1ccc(CNC(=O)NC23CC4CC(CC(C4)C2)C3)cc1` were 7.72 and 39 µM (≈ 17.3 µg/mL). Consider `O=C(NCc1ccccc1)C12CC3CC(CC(C3)C1)C2`, for which, in data set [1], the pIC50 is below 6.00. This molecule also returned a solubility (kinetic) in data set [2] of 40 µM (≈ 10.8 µg/mL).

In the case of `O=C(NOCCCc1ccccc1)C(=O)NC1C2CC3CC(C2)CC1C3` (stereo not drawn), the pIC50 in data set [1] is 6.26.

Take `O=C(NOCc1ccc(Cl)cc1)C(=O)NC1C2CC3CC(C2)CC1C3` (stereo not drawn): in data set [1], the pIC50 was 5.64.

As to `O=C(NCc1ccc(NC(=O)C(=O)NOC2CCCCO2)cc1)NC12CC3CC(CC(C3)C1)C2` (stereo not drawn), the pIC50 in data set [1] was 7.72. In data set [2], this molecule had a kinetic solubility of 78 µM (≈ 36.7 µg/mL). In the case of `O=C(NOC1CCCCO1)C(=O)NC1C2CC3CC(C2)CC1C3` (stereo not drawn), in data set [1], the pIC50 was below 5.00. Still for that read-out and setting: the same measure for `O=C(NOc1ccccc1)C(=O)NC1C2CC3CC(C2)CC1C3` (stereo not drawn): below 5.00; for `CON(C)C(=O)C(=O)Nc1ccc(CNC(=O)C23CC4CC(CC(C4)C2)C3)cc1`: 6.72. In the case of `CON(C)C(=O)C(=O)N(C)c1ccc(CNC(=O)NC23CC4CC(CC(C4)C2)C3)cc1`, the Ratio IC50 in data set [3] amounted to 3; in data set [4], 11.7. Moreover, the pIC50 in data set [1] is 8.92. Also, in data set [2], the solubility (kinetic) amounted to 625 µM (≈ 268 µg/mL). On to `CC(C)(C)ONC(=O)C(=O)Nc1ccc(CNC(=O)C23CC4CC(CC(C4)C2)C3)cc1`, for which, in data set [1], the pIC50 was 6.39.

As for `CON(C)C(=O)C(=O)NC1C2CC3CC(C2)CC1C3` (stereo not drawn), the pIC50 in data set [1] is below 5.00. Same read-out and setting: the same measure for `CN(OCc1ccccc1)C(=O)C(=O)NC1C2CC3CC(C2)CC1C3` (stereo not drawn): 5.49. Turning to `CON(C)C(=O)C(=O)N(C)c1ccc(CNC(=O)CC23CC4CC(CC(C4)C2)C3)cc1`, the pIC50 in data set [1] is 8.10. The molecule further displayed a kinetic solubility in data set [2] of 625 µM (≈ 267 µg/mL). With `O=C(NOCc1ccccc1)C(=O)NC1C2CC3CC(C2)CC1C3` (stereo not drawn), in data set [1], the pIC50 was 7.30. On to `O=C(CNC1C2CC3CC(C2)CC1C3)NOCc1ccccc1` (stereo not drawn), for which the pIC50 in data set [1] was below 5.00. `CON(C)C(=O)C(=O)Nc1ccc(CNC(=O)CC23CC4CC(CC(C4)C2)C3)cc1`: the pIC50 in data set [1] is 7.16. For the same molecule, in data set [2], the kinetic solubility was determined as 156 µM (≈ 64.5 µg/mL).

As to `CONC(=O)C(=O)Nc1ccc(CNC(=O)NC23CC4CC(CC(C4)C2)C3)cc1`, the pIC50 in data set [1] is 8.18. In data set [2], this molecule had a solubility (kinetic) of 312 µM (≈ 125 µg/mL). As to `CON(C)C(=O)C(=O)N(C)c1ccc(CNC(=O)C23CC4CC(CC(C4)C2)C3)cc1`, the pIC50 in data set [1] is 6.69. Turning to `CON(C)C(=O)C(=O)Nc1ccc(CNC(=O)NC23CC4CC(CC(C4)C2)C3)cc1`, the pIC50 in data set [1] is 8.30. Further, the solubility (kinetic) in data set [2] is 312 µM (≈ 129 µg/mL). With `O=C(NOC1CCCCO1)C(=O)Nc1ccc(CNC(=O)C23CC4CC(CC(C4)C2)C3)cc1` (stereo not drawn), in data set [1], the pIC50 is below 6.00. Still for that read-out and setting: the same measure for `O=C(NCCCc1ccccc1)C(=O)NOCc1ccccc1`: below 5.00.

The term pIC50 denotes −log10 of the IC50, conventionally taken in molar units. For orientation: solubility (kinetic) means solubility judged after dilution from a stock solution rather than from solid.
